Results on three compounds are retold here after PMC4259821 (European journal of pharmacology, 2014).

Structures are written as SMILES. pEC50, pIC50: −log10 of the molar value. Structures can show the parent of a compound that is named as a salt. A value given as a limit tells only on which side of the number the result lay.

In one test the test system is ICSS in rats. Nature of the test: Intracranial self-stimulation. It is filed as in vivo, rat. Conditions: i.p.
The next test addresses CB2 (Homo sapiens, UniProt P34972). Briefly: Calcium mobilization assay, CB2. It is filed as cell-based. (Calcium flux is commonly read through the fluorescence of an indicator in the cells.)
Another test has as its target CaV 3.2 (Homo sapiens, UniProt O95180). Briefly: Calcium voltage channel 3.2 calcium mobilization assay. It is filed as cell-based.
The target in another test is TRPV1 (Homo sapiens, UniProt Q8NER1). Briefly: Calcium mobilization assay, TRPV1. It is filed as cell-based. The gist of the method:
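HEK293 cells stably expressing human TRPV1, plated overnight at 30,000 cells/well on PEI-coated plates in DMEM-HG with 10% FBS. Calcium 5 dye in HBSS, 20 mM HEPES, 2.5 mM probenecid, pH 7.4, for 45 min at 37°C. Antagonist mode: 15 min compound pretreatment, then EC50–EC80 capsaicin. Agonist mode: compound added directly. Three-parameter logistic fit.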

Test [1] has as its system cocaine self-administration. Conditions: rats; 5–30 mg/kg i.p.; ref Schmoutz et al., 2012; cited from earlier work.
The target of the next test is T1, APJ (Apelin) (Homo sapiens, UniProt P35414).
T1 sequence (P35414 1-380): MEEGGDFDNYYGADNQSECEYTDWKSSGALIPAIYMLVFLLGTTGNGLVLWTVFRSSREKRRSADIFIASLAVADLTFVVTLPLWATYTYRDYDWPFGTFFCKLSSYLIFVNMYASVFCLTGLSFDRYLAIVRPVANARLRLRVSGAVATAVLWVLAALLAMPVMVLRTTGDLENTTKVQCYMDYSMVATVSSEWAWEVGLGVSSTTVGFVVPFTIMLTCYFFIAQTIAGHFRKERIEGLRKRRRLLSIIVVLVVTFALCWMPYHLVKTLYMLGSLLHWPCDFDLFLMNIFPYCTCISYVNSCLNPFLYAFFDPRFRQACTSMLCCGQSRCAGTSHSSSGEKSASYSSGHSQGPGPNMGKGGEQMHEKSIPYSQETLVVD
Briefly: Calcium mobilization assay, APJ. It is filed as cell-based. The essentials: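 CHO-Gα16-APJ cells were plated overnight at 30,000 cells/well in DMEM/F12 with 10% FBS and loaded with Calcium 5 dye for 45 min at 37°C. Compound dilutions contained BSA/DMSO: 2.25% BSA/9% DMSO for pretreatment, 0.25% BSA/1% DMSO for treatment. Antagonist mode: 15 min pretreatment, then EC50–EC80 apelin. Fluorescence was read on FLIPR or FlexStation. EC50/IC50 came from a three-parameter logistic fit.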

Another test concerns the target 5HT2B (Homo sapiens, UniProt P41595). Briefly: Calcium mobilization assay, 5-HT2B. It is filed as cell-based. The gist of the method: (§1)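 Stable human 5-HT2A or 5-HT2B HEK293 cells were plated overnight on PEI-coated plates at 40,000 or 35,000 cells/well in DMEM-HG, 10% FBS, 15 mM HEPES. Calcium 5 dye was loaded for 45 min at 37°C in HBSS/HEPES/probenecid, pH 7.4. Antagonist mode used 15 min compound pretreatment, then EC50–EC80 5-HT. Peak fluorescence change was fit to a three-parameter logistic.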

A further test deals with delta opioid receptor (Homo sapiens, UniProt P41143). Nature of the test: Calcium mobilization assay, delta opioid receptor. It is filed as cell-based.
In a further test the target is T2, 5HT1A (Homo sapiens, UniProt P08908).
T2 sequence (P08908 1-422): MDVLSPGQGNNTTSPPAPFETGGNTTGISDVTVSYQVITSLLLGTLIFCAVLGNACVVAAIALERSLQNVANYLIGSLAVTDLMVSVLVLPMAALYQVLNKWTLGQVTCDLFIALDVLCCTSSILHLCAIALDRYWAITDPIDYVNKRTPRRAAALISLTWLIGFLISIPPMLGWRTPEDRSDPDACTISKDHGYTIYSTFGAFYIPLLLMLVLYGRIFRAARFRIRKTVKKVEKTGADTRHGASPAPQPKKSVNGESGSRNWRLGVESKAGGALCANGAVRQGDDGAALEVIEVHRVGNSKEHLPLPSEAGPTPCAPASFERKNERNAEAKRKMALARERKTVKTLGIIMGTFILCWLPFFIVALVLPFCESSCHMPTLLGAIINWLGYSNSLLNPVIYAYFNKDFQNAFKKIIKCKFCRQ
Briefly: Calcium mobilization assay, 5-HT1A. It is filed as cell-based. The gist of the method:
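CHO-Gα16 cells stably expressing human 5-HT1A, plated overnight at 25,000 cells/well in Ham's F12 with 10% FBS. Calcium 5 dye (1:40) in HBSS, 20 mM HEPES, 2.5 mM probenecid, pH 7.4, for 45 min at 37°C. Agonist mode: compound added at 10 s, fluorescence read 90 s. Antagonist mode: 15 min compound pretreatment, then EC50–EC80 5-HT. Three-parameter logistic fit.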

The target in a further test is 5HT2A (Homo sapiens, UniProt P28223). Nature of the test: Calcium mobilization assay, 5-HT2A. It is filed as cell-based. The gist of the method: as §1
The next test addresses T3, hTAAR1 (Homo sapiens, UniProt Q96RJ0).
T3 sequence (Q96RJ0 1-339): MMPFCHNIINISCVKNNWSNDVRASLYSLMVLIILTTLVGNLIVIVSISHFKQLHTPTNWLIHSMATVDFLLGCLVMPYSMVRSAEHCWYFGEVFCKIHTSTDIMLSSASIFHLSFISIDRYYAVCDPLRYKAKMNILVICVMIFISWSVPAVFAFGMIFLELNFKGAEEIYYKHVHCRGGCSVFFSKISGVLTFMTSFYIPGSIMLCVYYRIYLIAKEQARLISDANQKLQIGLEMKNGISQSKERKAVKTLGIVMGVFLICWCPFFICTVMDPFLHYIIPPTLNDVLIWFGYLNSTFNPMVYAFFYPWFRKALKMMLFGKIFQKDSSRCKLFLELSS
Nature of the test: hTAAR1 cAMP assay. It is filed as cell-based. Background: cAMP levels reflect the balance of adenylyl cyclase and phosphodiesterase activity.

For test [2], the system named is NPS receptors. Conditions: calcium mobilization; ref Zhang et al., 2008; cited from earlier work.
The target in a further test is CB1 (Homo sapiens, UniProt P21554). Briefly: Calcium mobilization assay, CB1. It is filed as cell-based.
The next test deals with CaV 3.1 (Homo sapiens, UniProt O43497). Nature of the test: Calcium voltage channel 3.1 calcium mobilization assay. It is filed as cell-based.
In the next test the target is mu opioid receptor (Homo sapiens, UniProt P35372). Nature of the test: Calcium mobilization assay, mu opioid receptor. It is filed as cell-based.
In a further test the target is kappa opioid receptor (Homo sapiens, UniProt P41145). Briefly: Calcium mobilization assay, kappa opioid receptor. It is filed as cell-based.
Test [3] relates to NPS receptors. Briefly: In vitro calcium mobilization assay, NPS receptor antagonism. It is filed as cell-based. Conditions: vs 13 receptors and ion channels of Table 1.
The test system of test [4] is food-maintained responding. Conditions: rats, ref Schmoutz et al., 2012, cited from earlier work.

kappa opioid receptor, sequence (P41145 whole entry): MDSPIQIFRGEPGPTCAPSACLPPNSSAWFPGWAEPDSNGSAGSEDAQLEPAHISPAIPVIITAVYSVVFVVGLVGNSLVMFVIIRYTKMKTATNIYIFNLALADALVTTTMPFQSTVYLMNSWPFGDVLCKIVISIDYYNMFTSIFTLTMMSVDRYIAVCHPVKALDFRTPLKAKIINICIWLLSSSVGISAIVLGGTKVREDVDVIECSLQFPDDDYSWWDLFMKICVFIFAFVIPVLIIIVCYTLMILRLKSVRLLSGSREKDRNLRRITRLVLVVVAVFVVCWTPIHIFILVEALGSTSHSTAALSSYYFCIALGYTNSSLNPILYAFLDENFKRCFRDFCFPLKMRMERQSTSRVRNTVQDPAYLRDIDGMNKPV
5HT2A, sequence (P28223 whole entry): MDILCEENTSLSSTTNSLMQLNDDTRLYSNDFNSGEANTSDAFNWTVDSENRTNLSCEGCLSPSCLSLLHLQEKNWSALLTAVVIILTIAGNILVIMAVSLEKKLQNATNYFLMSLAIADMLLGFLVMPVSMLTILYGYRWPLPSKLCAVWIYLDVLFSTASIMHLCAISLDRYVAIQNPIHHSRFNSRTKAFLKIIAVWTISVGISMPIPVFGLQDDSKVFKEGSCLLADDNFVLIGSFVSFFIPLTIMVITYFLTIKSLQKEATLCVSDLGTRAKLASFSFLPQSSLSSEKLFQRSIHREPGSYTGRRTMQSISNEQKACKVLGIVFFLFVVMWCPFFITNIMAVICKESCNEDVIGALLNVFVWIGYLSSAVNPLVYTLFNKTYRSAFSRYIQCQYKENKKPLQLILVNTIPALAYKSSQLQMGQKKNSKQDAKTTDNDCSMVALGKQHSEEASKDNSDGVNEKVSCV
TRPV1, sequence (Q8NER1 whole entry): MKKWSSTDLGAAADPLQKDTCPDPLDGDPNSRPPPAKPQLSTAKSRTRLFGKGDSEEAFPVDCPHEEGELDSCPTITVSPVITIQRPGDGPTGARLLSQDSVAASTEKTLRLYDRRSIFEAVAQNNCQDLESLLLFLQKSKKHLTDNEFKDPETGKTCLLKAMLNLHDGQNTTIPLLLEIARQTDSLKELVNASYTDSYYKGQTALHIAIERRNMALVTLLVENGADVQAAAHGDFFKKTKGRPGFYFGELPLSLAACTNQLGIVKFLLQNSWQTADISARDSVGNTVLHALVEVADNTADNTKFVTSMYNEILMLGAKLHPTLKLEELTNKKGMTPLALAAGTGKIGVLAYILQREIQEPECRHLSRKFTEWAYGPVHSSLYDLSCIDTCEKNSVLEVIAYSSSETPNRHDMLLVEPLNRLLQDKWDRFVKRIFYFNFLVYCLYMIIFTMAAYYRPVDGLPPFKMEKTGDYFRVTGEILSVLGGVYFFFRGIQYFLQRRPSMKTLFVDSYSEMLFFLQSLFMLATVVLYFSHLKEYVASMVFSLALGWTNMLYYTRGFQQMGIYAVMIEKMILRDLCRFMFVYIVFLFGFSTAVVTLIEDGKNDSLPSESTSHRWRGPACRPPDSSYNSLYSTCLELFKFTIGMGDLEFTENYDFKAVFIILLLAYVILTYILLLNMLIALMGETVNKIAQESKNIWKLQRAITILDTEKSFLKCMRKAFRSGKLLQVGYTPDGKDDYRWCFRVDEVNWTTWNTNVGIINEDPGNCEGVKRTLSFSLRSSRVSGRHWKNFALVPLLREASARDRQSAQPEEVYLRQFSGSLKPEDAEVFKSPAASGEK
CB2, sequence (P34972 whole entry): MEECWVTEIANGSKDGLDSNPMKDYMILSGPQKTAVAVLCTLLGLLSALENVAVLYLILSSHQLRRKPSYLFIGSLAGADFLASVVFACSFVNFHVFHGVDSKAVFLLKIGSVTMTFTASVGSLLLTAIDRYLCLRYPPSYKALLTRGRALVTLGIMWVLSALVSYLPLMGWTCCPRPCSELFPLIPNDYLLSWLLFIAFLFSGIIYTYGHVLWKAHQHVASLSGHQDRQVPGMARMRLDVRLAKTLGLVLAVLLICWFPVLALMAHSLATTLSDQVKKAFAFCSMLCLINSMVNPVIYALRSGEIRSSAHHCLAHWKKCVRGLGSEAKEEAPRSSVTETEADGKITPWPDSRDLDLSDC
5HT2B, sequence (P41595 whole entry): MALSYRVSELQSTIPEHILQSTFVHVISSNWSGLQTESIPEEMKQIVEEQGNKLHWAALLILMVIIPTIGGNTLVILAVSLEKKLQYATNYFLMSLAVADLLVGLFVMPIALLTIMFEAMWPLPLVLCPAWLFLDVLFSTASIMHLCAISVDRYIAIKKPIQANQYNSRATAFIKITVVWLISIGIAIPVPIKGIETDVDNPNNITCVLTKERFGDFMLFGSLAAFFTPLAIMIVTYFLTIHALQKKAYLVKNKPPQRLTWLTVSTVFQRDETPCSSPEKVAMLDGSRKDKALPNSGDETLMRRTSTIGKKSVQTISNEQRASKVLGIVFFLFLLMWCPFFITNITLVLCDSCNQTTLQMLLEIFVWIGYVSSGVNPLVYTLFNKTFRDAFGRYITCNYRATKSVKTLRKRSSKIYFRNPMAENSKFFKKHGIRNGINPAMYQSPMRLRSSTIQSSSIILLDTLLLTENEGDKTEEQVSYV
CB1, sequence (P21554 whole entry): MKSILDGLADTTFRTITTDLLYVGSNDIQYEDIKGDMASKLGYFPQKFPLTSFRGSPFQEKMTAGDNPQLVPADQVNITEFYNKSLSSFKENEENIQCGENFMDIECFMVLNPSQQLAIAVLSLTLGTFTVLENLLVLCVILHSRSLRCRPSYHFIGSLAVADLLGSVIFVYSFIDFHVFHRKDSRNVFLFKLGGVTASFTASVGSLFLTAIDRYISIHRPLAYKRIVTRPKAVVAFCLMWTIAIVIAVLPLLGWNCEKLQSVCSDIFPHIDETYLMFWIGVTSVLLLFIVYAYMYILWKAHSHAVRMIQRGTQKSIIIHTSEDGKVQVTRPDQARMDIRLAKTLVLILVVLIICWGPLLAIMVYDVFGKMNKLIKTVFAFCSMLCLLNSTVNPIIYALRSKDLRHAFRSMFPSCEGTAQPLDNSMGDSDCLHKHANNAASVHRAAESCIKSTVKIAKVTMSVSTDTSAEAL
mu opioid receptor, sequence (P35372 whole entry): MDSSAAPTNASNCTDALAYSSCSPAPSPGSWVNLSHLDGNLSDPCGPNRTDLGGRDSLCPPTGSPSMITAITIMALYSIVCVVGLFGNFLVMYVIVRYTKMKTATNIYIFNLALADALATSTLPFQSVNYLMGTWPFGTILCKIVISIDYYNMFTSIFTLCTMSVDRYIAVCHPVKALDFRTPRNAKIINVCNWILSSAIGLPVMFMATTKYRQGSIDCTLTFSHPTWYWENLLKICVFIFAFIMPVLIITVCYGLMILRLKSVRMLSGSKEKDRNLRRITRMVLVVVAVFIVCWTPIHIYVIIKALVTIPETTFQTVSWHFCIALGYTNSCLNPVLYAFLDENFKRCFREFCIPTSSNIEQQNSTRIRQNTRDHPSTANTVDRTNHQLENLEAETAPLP
delta opioid receptor, sequence (P41143 whole entry): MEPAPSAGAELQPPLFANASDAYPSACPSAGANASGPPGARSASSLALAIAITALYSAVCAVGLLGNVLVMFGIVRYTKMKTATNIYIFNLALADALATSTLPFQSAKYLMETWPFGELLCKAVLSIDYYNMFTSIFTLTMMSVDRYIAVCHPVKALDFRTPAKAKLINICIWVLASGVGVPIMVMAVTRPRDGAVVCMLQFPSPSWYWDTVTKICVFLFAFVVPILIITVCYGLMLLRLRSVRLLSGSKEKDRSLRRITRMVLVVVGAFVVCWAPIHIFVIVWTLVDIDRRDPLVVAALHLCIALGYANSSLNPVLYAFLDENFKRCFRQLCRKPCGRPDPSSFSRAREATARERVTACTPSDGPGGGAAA

Take `COC(=O)[C@H]1[C@@H](OC(=O)c2ccccc2)C[C@@H]2CC[C@H]1N2C` [Cocaine, (−)-Cocaine HCl, reference compound]: the “Effect on ICSS, drug alone” value in the test with ICSS in rats (10 mg/kg cocaine) is recorded as “facilitated ICSS across a broad range of six frequencies (1.75–2.0 log Hz)”.

By pEC50 is commonly meant the negative decadic logarithm of the EC50, by convention in mol/L. Usually pIC50 stands for the IC50 on a negative log10 scale, so that one unit is a factor of ten. Take `O=C(NCCN1CCCCC1)N1CCN2C(=O)OC(c3ccccc3)(c3ccccc3)C2C1` (stereo not shown) [RTI-118, 3-oxo-1,1-diphenyl-N-(2-(piperidin-1-yl)ethyl)tetrahydro-1H-oxazolo[3,4-a]pyrazine-7(3H)-carboxamide]: the pEC50 on CB2, at TRPV1, at APJ (Apelin), at 5HT2B, at delta opioid receptor and at 5HT1A was less than 5.00 throughout. In addition, the pEC50 on 5HT2A, on hTAAR1, at CB1, at mu opioid receptor and on kappa opioid receptor was less than 5.00 in each case. The pIC50 at CB2, at CaV 3.2, on TRPV1, at APJ (Apelin), on 5HT2B and on delta opioid receptor was less than 5.00 throughout. The pIC50 at 5HT1A, on 5HT2A, against hTAAR1, on CB1, at CaV 3.1 and on mu opioid receptor was less than 5.00 throughout. The pIC50 on kappa opioid receptor was less than 5.00. In test [1], the “Effect on cocaine self-administration” value is “dose-dependent and nearly complete elimination of cocaine self-administration”. Moreover, the “Effect on ICSS, drug alone” value in the test on ICSS in rats (10 mg/kg RTI-118) is given as “significantly increased ICSS at one frequency (1.9 log Hz)”; in the test on ICSS in rats (32 mg/kg RTI-118, first group of rats), “significantly decreased ICSS at only one frequency (2.05 log Hz)”; in the test on ICSS in rats (32 mg/kg RTI-118, second group of rats (MDPV study)), “did not significantly alter ICSS at any frequency”; in the test with ICSS in rats (low doses of 3.2–10 mg/kg RTI-118) it was “had little effect on ICSS”. Further, the “Effect of pretreatment on MDPV-induced facilitation of ICSS” value in the test with ICSS in rats (32 mg/kg RTI-118 + 3.2 mg/kg MDPV) is recorded as “did not alter MDPV-induced facilitation of ICSS”. In addition, in the test on ICSS in rats (pretreatment + 10 mg/kg cocaine vs vehicle + 10 mg/kg cocaine), the “Effect of pretreatment on cocaine-induced facilitation of ICSS” value was “attenuation of cocaine effects was statistically significant only at the highest RTI-118 dose (32 mg/kg)”. In the test on NPS receptors [2], the “Ke value as an antagonist at NPS receptors” value is 109 ± 23 nM. Also, the “Selectivity for NPS receptors relative to the other targets” value with NPS receptors [3] is recorded as “at least 100 fold”. The “Reduction in rates of food-maintained responding” value in test [4] (30 mg/kg) was “up to 20%”. The “Effect on rates of food-maintained responding” value in [4] (doses up to 20 mg/kg IP) is reported as “had no effect on rates of food-maintained responding”.

Consider `CCCC(C(=O)c1ccc2c(c1)OCO2)N1CCCC1.Cl` (racemic) [MDPV, (±)-3,4-methylenedioxypyrovalerone HCl, reference compound], for which the “Effect on ICSS, drug alone” value in the test on ICSS in rats (3.2 mg/kg MDPV vs vehicle + vehicle) is recorded as “facilitated ICSS across a broad range of frequencies (1.75–2.05 log Hz)”.
